Test results taken from article PMC6906348 (Therapeutic Advances in Medical Oncology, 2019).

System: patients with MET-dysregulated advanced hepatocellular carcinoma (HCC)
Assay: Antitumor activity per RECIST 1.1
Format: in vivo, human
Details: for Best overall response: Unknown: RECIST 1.1 data do not qualify for PD, PR, or SD
In short: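 Asia-Pacific patients with advanced HCC received oral test compound twice daily in continuous 21-day cycles: 300 mg capsules (dose-determining), or 600 mg capsules or 400 mg tablets (expansion), until progression or toxicity. Investigator read response per RECIST 1.1 on CT, or contrast MRI if CT was contraindicated. MET-high meant IHC 3+ in ⩾50% tumor cells, or 2+ in ⩾50% plus FISH GCN ⩾5.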

[1] = Dose-determining n = 8 (300 mg BID capsules)
[2] = Dose-expansion, All patients n = 30
[3] = Dose-expansion, MET-high n = 10
[4] = MET-high expansion group (n = 10)
[5] = MET-high expansion group, 1 patient

CNC(=O)c1ccc(-c2cnc3ncc(Cc4ccc5ncccc5c4)n3n2)cc1F [capmatinib]
Best overall response: Complete response (CR) [1]: 0 n (%)
Best overall response: Partial response (PR) [1]: 0 n (%)
Best overall response: Progressive disease [1]: 3 (38) n (%)
Best overall response: Unconfirmed CR [1]: 0 n (%)
Best overall response: Unconfirmed PR [1]: 0 n (%)
Disease control rate (CR + PR + SD) (95% CI) [1]: 2 (25) (3.2−65.1) n (%)
Overall response rate (CI 95%) [1]: 0 (0−36.9) n (%)
Best overall response: Unknown [1]: 3 (38) n (%)
Best overall response: Complete response (CR) [2]: 1 (3) n (%)
Best overall response: Partial response (PR) [2]: 2 (7) n (%)
Best overall response: Progressive disease [2]: 16 (53) n (%)
Best overall response: Unconfirmed CR [2]: 0 n (%)
Best overall response: Unconfirmed PR [2]: 1 (3) n (%)
Disease control rate (CR + PR + SD) (95% CI) [2]: 10 (33) (17.3−52.8) n (%)
Overall response rate (CI 95%) [2]: 3 (10) (2.1−26.5) n (%)
Best overall response: Unknown [2]: 4 (13) n (%)
Best overall response: Complete response (CR) [3]: 1 (10) n (%)
Best overall response: Partial response (PR) [3]: 2 (20) n (%)
Best overall response: Progressive disease [3]: 4 (40) n (%)
Best overall response: Unconfirmed CR [3]: 0 n (%)
Best overall response: Unconfirmed PR [3]: 1 (10) n (%)
Disease control rate (CR + PR + SD) (95% CI) [3]: 5 (50) (18.7−81.3) n (%)
Overall response rate (CI 95%) [3]: 3 (30) (6.7−65.2) n (%)
Best overall response: Unknown [3]: 1 (10) n (%)
Best overall response: Complete response (CR) (Dose-expansion, MET-low n = 20): 0 n (%)
Best overall response: Partial response (PR) (Dose-expansion, MET-low n = 20): 0 n (%)
Best overall response: Progressive disease (Dose-expansion, MET-low n = 20): 12 (60) n (%)
Best overall response: Unconfirmed CR (Dose-expansion, MET-low n = 20): 0 n (%)
Best overall response: Unconfirmed PR (Dose-expansion, MET-low n = 20): 0 n (%)
Disease control rate (CR + PR + SD) (95% CI) (Dose-expansion, MET-low n = 20): 5 (25) (8.7−49.1) n (%)
Overall response rate (CI 95%) (Dose-expansion, MET-low n = 20): 0 (0−16.8) n (%)
Best overall response: Unknown (Dose-expansion, MET-low n = 20): 3 (15) n (%)
number of complete responses [4]: 1
number of partial responses [4]: 2
duration of durable complete response [5]: > 600 days
duration of durable partial response [5]: > 600 days
overall response rate (all expansion patients (n = 30), regardless of MET status): 10%
time on treatment of two responding patients (at data cut-off, still on treatment): over 600 days
patients with MET-high status achieving tumor shrinkage (expansion stage): 6/10
overall response rate (expansion stage, MET-high (n = 10)): 30%
